System: MS2 coat protein
Test: apparent Kd, MS2 coat protein; higher = weaker binding; RNA-MaP array; FMN 200 µM where present
Method in brief: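 Stalled E. coli RNA polymerase produced the designs on Illumina sequencing-chip clusters. SNAP-549-labelled MS2 coat protein was added from 0.7 or 1.5 nM, doubling to 3 µM, without and then with constant ligand, in 100 mM Tris-HCl pH 7.5, 80 mM KCl, 4 mM MgCl2, BSA, DTT, yeast tRNA and Tween-20. The apparent Kd is the median of filtered per-cluster fits of green signal normalised to red-channel RNA signal and control-cluster median Fmax.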

[1] = designed as: ON switch for flavin mononucleotide, no ligand
[2] = ligand present: flavin mononucleotide, designed as: ON switch for flavin mononucleotide
[3] = designed as: OFF switch for flavin mononucleotide, no ligand
[4] = ligand present: flavin mononucleotide, designed as: OFF switch for flavin mononucleotide

Sequence	apparent Kd [1] [nM]	apparent Kd [2] [nM]	apparent Kd [3] [nM]	apparent Kd [4] [nM]
CGAUAUAACUCAGGAUAUCGGCAUGGGUAGAUUACAUGAGGAUCACCCAUGUGCAUGUCCCGGCACGAGAAGGGAGUAACGCAU	290	47.8	–	–
GGAUCGAGUGUGAGGAUAUGCUGGUCCUUGGAUCAGCAGAAGGCACAUGAGGAUCACCCAUGUGGUAACGGUCC	–	–	190	537
ACCUGACAUGAGGAUCACCCAUGUCAGGAUAUGUACAUCAGGAAAAAAAAACUGAUGUACAGAAGGGACUUGGG	–	–	22.4	18.1
AUAUCGUUAUCAGGAUAUGGACAGGCCUGUCCGUAUUGAGACAGUAACAUGAGGAUCACCCAUGUCCAGAAGGGAUCGAUGUAU	–	–	54.2	48.6
CCGUGAGCAGGAUAUACAUGAGGAUCACCCAUGUCCGAUCCAAACAUGGGAAAAGAAGGUAGAAGGGUUUGAGG	–	–	28.5	36.1
GCCGCUGUAGGAUAUGCCAGGGUGGCAGCUUGAUGUGUGGCACAUGAGGAUCACCCAUGUAGAAGGACAGAAAG	–	–	18.7	50.8
CCGUUGAUGGGACAGGAUAUGACUGUCGUCACAUGAGGAUCACCCAUGUCCCGGCAAUGCCACCGUUAGAAGGGUCCCGUCUCGG	16	15.9	–	–
AAUAUAAAGAGCUGGCUCAAUUUAACAUGAGGAUCACCCAUGUAGGAUAUCAGCACGAUAAGUGCUGAGAAGGACAUCCAGCUC	–	–	16.7	36
GUGGUAUUCGUAGGAUAUCCGUCGCCACCGUGUGGAGAAGGACGAACAUGAGGAUCACCCAUGUAUCAUGGUGUGGACGUUGUC	–	–	80.2	88.4
GGGUACGUUUCGUAGCAGUGUCAUCGAGAAGGCCCUGACAUGAGGAUCACCCAUGUUGUUACAUGGGAGGAUAUCGAUGAUGGG	48.4	8.12	–	–
GUGUACGGAGGAUAUGCUGGAAUCUAGCGAAGCUAGGUUCCACAUGAGGAUCACCCAUGUAGAAGGUCGUACAC	–	–	39.3	16.1
UUUAUGUCAGGAUAUGAGUAGUAGAACAAUAGUACUACUACUCAGAAGGGACAUGAGGAUCACCCAUGUGCCUC	–	–	35.2	291
GAUUUACAUGAGGAUCACCCAUGUGAGGAUAUGGAAUGGCUCAUUGUCUGAUUUCCUUCUAGAAGGCACAUCUG	–	–	54.2	54.9
UUUACAUGAGGAUCACCCAUGUUUAGAAAGAUUGGUUUAGGUGAGGAUAUACAUGAUAAUGAAUUGUAGAAGGCACUGGGUACA	30.1	24	–	–
UGCUUCGUGUAAGGAUAUGCUGCCGUUUCGGCUGCAGAAGGUACUAUAAUACAUGAGGAUCACCCAUGUCUCUCGCUUUGCGGG	55.9	26.6	–	–
AGGGAUAAAGGAUAUACAUGAGGAUCACCCAUGUUGAGGAAAGUGAGAGGUGGCGAUAGUAGAAGGUUAGGUGG	–	–	92.6	70.1
GGAUAGGACAGAGGAUAUACGUGAUAGAGAUACUAGCAAAAUUUCCUCACAUGAGGAUCACCCAUGUAGAAGGCUGUCCUAUCG	–	–	310	115
GGAAAUCAUGUAGGAUAUGCAUGGCGAAGCUACGCAGAAGGACAUGAGGAUCACCCAUGUUAUAGCUACCCGUUACGGUGGCAA	–	–	131	119
AGAGAUGACGAAGGAUAUGGAUACAUGAGGAUCACCCAUGUUUAUAUAGUGAAAUUGAUUGAAUUCCAGAAGGUCGAAUAAAAG	–	–	46.7	36.9
UGGAUGUAGGAGAAGGAGGACUUCAUGAGGAUCACCCAUGUGUUAGGACUUAGGAUAUUUGACAACAUGAGGAUCACCCAUGUG	60	52.7	–	–
GUAGCUAUCGGAGGAUAUUCAUACCGGAAACGGACAUGAGGAUCACCCAUGUGGCGAAAGCCAUGGGAGAAGGCCGAUAGCUAC	606	131	–	–
GUAUCUUACCGAGGAUAUUUACGAUUAGUGUAGACAUGAGGAUCACCCAUGUGGCGUUAGUCACGGGAGAAGGCGGUUUGAUAC	92.2	20.5	–	–
GUUACACAUGAGGAUCACCCAUGUAAGGAUAUGCUGCGGUCGCGCUGACGUGACUGCAGCAGAAGGUACACAUG	–	–	105	133
GCAGCACAGAUUUACAUGAGGAUCACCCAUGUCUAUUGAGAUGAGGAUAUGCAUCGAAUGAAGUUGCAGAAGGCAUUGUGCUGC	7.51	6	–	–
UCAAGUAUGUAGGAUAUCGAUGUCUACGGACAUCGAGAAGGACGUACAUGAGGAUCACCCAUGUAACUUGCAUG	–	–	464	188
AAAUAAACUAGCAUAAUAACCUCACAUGAGGAUCACCCAUGUAAGGAUAUCUGUCCUAAAAGGACAGAGAAGGUACGUGCUAGG	–	–	4.72	4.88
GGAGCACACAUUAACAUGAGGAUCACCCAUGUCAAAAGACAUGAGGAUAUGGAUACGAAAAGGAUCCAGAAGGCAUGGUGCUCC	693	72.5	–	–
AUACAUGAGGAUCACCCAUGUAAUUAAUUAAUUAAUAAGAUCUAGGAUAUCAGCUCGAUUAGAGCUGAGAAGGAGAUCACAUGU	24.2	14.6	–	–
